Assays:
[1] = target: T1, Angiotensin II receptor (Rattus norvegicus) (UniProt P29089+P25095+P35351); experiment: Angiotensin II receptor agonist activity was tested in rat isolated uterus assay using [Asp1,Ile5]ANG II (human angiotensin II) as the standard; format: functional, tissue-based
Procedure, shortened: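 Uterine horns from diethylstilbestrol-primed virgin Sprague-Dawley rats (150–250 g), defatted and halved. Each half held at 1 g tension in a 3-mL bath at pH 7.0, oxygen-gassed (150 mM NaCl, 5.6 mM KCl, 0.18 mM CaCl2, 1.8 mM NaHCO3, 1.4 mM glucose). Contractions recorded isotonically. Agonism measured by matching each response to an equivalent response to human ANG II. Mean ± SEM.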

[2] = target: T2, Angiotensin II receptor (Rattus norvegicus, UniProt P29089+P25095+P35351); experiment: Angiotensin II receptor antagonist activity was tested in rat isolated uterus assay using [Asp1,Ile5]ANG II (human angiotensin II) as the standard; format: functional, tissue-based
T2 sequence (P29089 whole entry): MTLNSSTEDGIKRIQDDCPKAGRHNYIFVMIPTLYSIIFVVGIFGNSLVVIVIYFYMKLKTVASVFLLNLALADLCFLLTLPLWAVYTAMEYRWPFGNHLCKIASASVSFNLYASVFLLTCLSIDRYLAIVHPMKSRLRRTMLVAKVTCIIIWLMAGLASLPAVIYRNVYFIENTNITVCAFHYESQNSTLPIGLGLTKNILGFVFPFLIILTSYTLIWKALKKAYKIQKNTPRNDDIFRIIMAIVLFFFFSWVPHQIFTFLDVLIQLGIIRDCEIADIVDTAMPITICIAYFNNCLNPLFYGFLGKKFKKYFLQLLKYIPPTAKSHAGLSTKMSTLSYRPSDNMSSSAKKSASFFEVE
T2 sequence (P25095 whole entry): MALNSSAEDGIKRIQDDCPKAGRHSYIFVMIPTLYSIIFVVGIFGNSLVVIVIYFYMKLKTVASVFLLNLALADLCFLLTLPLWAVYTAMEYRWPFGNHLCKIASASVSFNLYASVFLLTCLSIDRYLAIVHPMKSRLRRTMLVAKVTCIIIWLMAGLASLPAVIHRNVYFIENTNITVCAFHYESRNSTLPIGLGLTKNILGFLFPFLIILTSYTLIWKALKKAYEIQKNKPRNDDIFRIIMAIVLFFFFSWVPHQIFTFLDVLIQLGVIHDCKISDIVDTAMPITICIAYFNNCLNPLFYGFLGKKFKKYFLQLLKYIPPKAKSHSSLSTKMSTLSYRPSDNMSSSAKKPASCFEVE
T2 sequence (P35351 whole entry): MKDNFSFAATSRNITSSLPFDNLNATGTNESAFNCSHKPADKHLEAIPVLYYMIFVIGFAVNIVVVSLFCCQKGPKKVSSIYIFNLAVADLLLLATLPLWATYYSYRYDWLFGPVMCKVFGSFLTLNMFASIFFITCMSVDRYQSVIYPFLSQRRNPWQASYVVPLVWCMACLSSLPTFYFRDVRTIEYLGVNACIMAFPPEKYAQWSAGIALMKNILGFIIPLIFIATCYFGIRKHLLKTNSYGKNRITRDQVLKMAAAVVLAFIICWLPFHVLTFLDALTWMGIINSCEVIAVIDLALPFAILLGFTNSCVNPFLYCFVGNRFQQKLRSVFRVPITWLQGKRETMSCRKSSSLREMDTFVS
Procedure, shortened: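 Defatted, halved uterine horns from diethylstilbestrol-primed virgin Sprague-Dawley rats (150–250 g), at 1 g tension in a 3-mL bath at pH 7.0, oxygen-gassed (150 mM NaCl, 5.6 mM KCl, 0.18 mM CaCl2, 1.8 mM NaHCO3, 1.4 mM glucose). Isotonic recording of contraction. pA2 is the negative log of the antagonist concentration that cuts the response to an EC50 dose of human ANG II down to the response to half the EC50 dose. Mean ± SEM.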

[3] = target: T1, Angiotensin II receptor (Rattus norvegicus); experiment: Compound was evaluated for the antagonistic activity against rat Angiotensin II receptor by using isometric bioassay system; format: functional

**Q.** For `CC[C@H](C)[C@H](NC(=O)[C@@H](NC(=O)[C@@H](NC(=O)[C@H](CCCN=C(N)N)NC(=O)CNC)C(C)C)[C@H](C)O)C(=O)N[C@@H](Cc1c[nH]cn1)C(=O)N1CCC[C@@H]1C(=O)N[C@@H](Cc1ccccc1)C(=O)O`, which Activity [1] is on record?
**A.** Its Activity is 2%.

**Q.** With `CC[C@H](C)[C@H](NC(=O)C1CCCN1C(=O)[C@H](Cc1c[nH]cn1)NC(=O)[C@@H](NC(=O)[C@H](Cc1ccc(O)cc1)NC(=O)[C@@H](NC(=O)[C@H](CCCN=C(N)N)NC(=O)CNC)C(C)C)[C@@H](C)CC)C(=O)O` (single isomer, unassigned) as the compound, how does the Activity [1] read?
**A.** The Activity was less than 0.1%.

**Q.** What does the source list for `CC[C@H](C)[C@H](NC(=O)[C@@H](Cc1ccccc1)NC(=O)[C@@H](NC(=O)[C@H](CCCN=C(N)N)NC(=O)CNC)C(C)C)C(=O)N[C@@H](Cc1c[nH]cn1)C(=O)N1CCC[C@@H]1C(=O)N[C@@H](Cc1ccccc1)C(=O)O`?
**A.** Activity [1]: < 0.1%; pA2 [2]: < 5.5

**Q.** For `CC[C@H](C)[C@H](NC(=O)[C@@H](NC(=O)[C@H](CCCN=C(N)N)NC(=O)CNC)C(C)C)C(=O)N[C@H](C(=O)N[C@@H](Cc1c[nH]cn1)C(=O)N1CCC[C@@H]1C(=O)N[C@@H](Cc1ccccc1)C(=O)O)[C@@H](C)CC`, which Activity [1] is on record?
**A.** Its Activity is 0.2%.

**Q.** For `CC[C@H](C)[C@H](NC(=O)[C@@H](Cc1ccc(O)cc1)NC(=O)[C@@H](NC(=O)[C@H](CCCN=C(N)N)NC(=O)CNC)C(C)C)C(=O)N[C@@H](Cc1c[nH]cn1)C(=O)N1CCC[C@H]1C(=O)N[C@@H](Cc1ccccc1)C(=O)O`, which pA2 [2] is on record?
**A.** Its pA2 is less than 6.5.

**Q.** For `CC[C@H](C)[C@H](NC(=O)[C@H](Cc1ccc(OC)cc1)NC(=O)[C@@H](NC(=O)[C@H](CCCN=C(N)N)NC(=O)CNC)C(C)C)C(=O)N[C@@H](Cc1c[nH]cn1)C(=O)N1CCC[C@H]1C(=O)N[C@@H](Cc1ccccc1)C(=O)O`, which Activity [1] is on record?
**A.** The Activity was less than 0.1%.

**Q.** And the Activity [3]?
**A.** Its Activity is 8.1.

**Q.** What about the pA2 [2] of the same compound?
**A.** Its pA2 is 7.5.

**Q.** With `CC[C@H](C)[C@H](NC(=O)[C@H](Cc1ccccc1)NC(=O)[C@@H](NC(=O)[C@H](CCCN=C(N)N)NC(=O)CNC)C(C)C)C(=O)N[C@@H](Cc1c[nH]cn1)C(=O)N1CCC[C@H]1C(=O)N[C@@H](Cc1ccccc1)C(=O)O` as the compound, how does the Activity [1] read?
**A.** Its Activity is 22%.

**Q.** And the pA2 [2]?
**A.** The pA2 was 7.9.

**Q.** `CC[C@H](C)[C@H](NC(=O)[C@@H]1CCCN1C(=O)[C@H](Cc1c[nH]cn1)NC(=O)[C@@H](NC(=O)[C@H](Cc1ccccc1)NC(=O)[C@@H](NC(=O)[C@H](CCCN=C(N)N)NC(=O)CNC)C(C)C)[C@@H](C)CC)C(=O)O` was tested. Which Activity [1] did it give?
**A.** The Activity was less than 0.1%.

**Q.** And the pA2 [2]?
**A.** The pA2 was 6.7.

**Q.** Which results are given for `CCOc1ccc(C[C@H](NC(=O)[C@@H](NC(=O)[C@H](CCCN=C(N)N)NC(=O)CNC)C(C)C)C(=O)N[C@H](C(=O)N[C@@H](Cc2c[nH]cn2)C(=O)N2CCC[C@H]2C(=O)N[C@@H](Cc2ccccc2)C(=O)O)[C@@H](C)CC)cc1`?
**A.** Activity [1]: 0.2%; pA2 [2]: < 6

**Q.** With `CC[C@H](C)[C@H](NC(=O)[C@H](Cc1ccc(OC)cc1)NC(=O)[C@@H](NC(=O)[C@H](CCCN=C(N)N)NC(=O)[C@@H]1CCCN1)C(C)C)C(=O)N[C@@H](Cc1c[nH]cn1)C(=O)N1CCC[C@H]1C(=O)N[C@@H](Cc1ccccc1)C(=O)O` as the compound, how does the pA2 [2] read?
**A.** The pA2 was less than 6.

**Q.** For `CC[C@H](C)[C@H](NC(=O)[C@H]1CCCN1C(=O)[C@H](Cc1c[nH]cn1)NC(=O)[C@@H](NC(=O)[C@@H](Cc1ccc(O)cc1)NC(=O)[C@@H](NC(=O)[C@H](CCCN=C(N)N)NC(=O)CNC)C(C)C)[C@@H](C)CC)C(=O)O`, which Activity [1] is on record?
**A.** Its Activity is less than 0.1%.

**Q.** Which pA2 [2] does the source give for `CC[C@H](C)[C@H](NC(=O)[C@@H]1C[C@@H](O)CN1C(=O)[C@@H](NC(=O)[C@H](CCCN=C(N)N)NC(=O)CNC)C(C)C)C(=O)N[C@@H](Cc1c[nH]cn1)C(=O)N1CCC[C@H]1C(=O)N[C@@H](Cc1ccccc1)C(=O)O` here?
**A.** The pA2 was less than 5.

**Q.** How did the Activity [1] turn out when `CC[C@H](C)[C@H](NC(=O)[C@@H]1C[C@@H](O)CN1C(=O)[C@@H](NC(=O)[C@H](CCCN=C(N)N)NC(=O)CNC)C(C)C)C(=O)N[C@@H](Cc1c[nH]cn1)C(=O)N1CCC[C@@H]1C(=O)N[C@@H](Cc1ccccc1)C(=O)O` was run?
**A.** Its Activity is less than 0.1%.

**Q.** With `CC[C@H](C)[C@H](NC(=O)[C@@H]1CCCN1C(=O)[C@H](Cc1c[nH]cn1)NC(=O)[C@@H](NC(=O)[C@H](Cc1ccc(OC)cc1)NC(=O)[C@@H](NC(=O)[C@H](CCCN=C(N)N)NC(=O)CNC)C(C)C)[C@@H](C)CC)C(=O)O` as the compound, how does the Activity [1] read?
**A.** The Activity was less than 0.1%.

**Q.** What about the pA2 [2] of the same compound?
**A.** Its pA2 is 6.6.

**Q.** What does the source list for `CC[C@H](C)[C@H](NC(=O)[C@H]1CCCN1C(=O)[C@H](Cc1c[nH]cn1)NC(=O)[C@@H](NC(=O)[C@@H](Cc1ccccc1)NC(=O)[C@@H](NC(=O)[C@H](CCCN=C(N)N)NC(=O)CNC)C(C)C)[C@@H](C)CC)C(=O)O`?
**A.** Activity [1]: < 0.1%; pA2 [2]: < 5

**Q.** For `CC[C@H](C)[C@H](NC(=O)[C@@H](NC(=O)[C@H](CCCN=C(N)N)NC(=O)CNC)C(C)C)C(=O)N[C@H](C(=O)N[C@@H](Cc1c[nH]cn1)C(=O)N1CCC[C@H]1C(=O)N[C@@H](Cc1ccccc1)C(=O)O)[C@@H](C)CC`, which pA2 [2] is on record?
**A.** The pA2 was less than 6.

**Q.** With `CC[C@H](C)[C@H](NC(=O)[C@@H](NC(=O)[C@@H](NC(=O)[C@H](CCCN=C(N)N)NC(=O)CNC)C(C)C)[C@@H](C)O)C(=O)N[C@@H](Cc1c[nH]cn1)C(=O)N1CCC[C@H]1C(=O)N[C@@H](Cc1ccccc1)C(=O)O` as the compound, how does the pA2 [2] read?
**A.** The pA2 was less than 6.

**Q.** For `CC[C@H](C)[C@H](NC(=O)[C@H](Cc1ccc(OC)cc1)NC(=O)[C@@H](NC(=O)[C@H](CCCN=C(N)N)NC(=O)[C@@H]1CCCN1)C(C)C)C(=O)N[C@@H](Cc1c[nH]cn1)C(=O)N1CCC[C@@H]1C(=O)N[C@@H](Cc1ccccc1)C(=O)O`, which Activity [1] is on record?
**A.** Its Activity is 0.3%.

**Q.** For `CC[C@H](C)[C@H](NC(=O)[C@@H](Cc1ccc(O)cc1)NC(=O)[C@@H](NC(=O)[C@H](CCCN=C(N)N)NC(=O)CNC)C(C)C)C(=O)N[C@@H](Cc1c[nH]cn1)C(=O)N1CCC[C@@H]1C(=O)N[C@@H](Cc1ccccc1)C(=O)O`, which Activity [1] is on record?
**A.** The Activity was 2%.

**Q.** For `CC[C@H](C)[C@H](NC(=O)[C@H](Cc1ccc(OC)cc1)NC(=O)[C@@H](NC(=O)[C@H](CCCN=C(N)N)NC(=O)[C@H](C)N)C(C)C)C(=O)N[C@@H](Cc1c[nH]cn1)C(=O)N1CCC[C@@H]1C(=O)N[C@@H](Cc1ccccc1)C(=O)O`, which Activity [1] is on record?
**A.** The Activity was less than 0.1%.

**Q.** How did the pA2 [2] turn out when `CC[C@H](C)[C@H](NC(=O)[C@H](Cc1ccc(OC)cc1)NC(=O)[C@@H](NC(=O)[C@H](CCCN=C(N)N)NC(=O)[C@H](C)N)C(C)C)C(=O)N[C@@H](Cc1c[nH]cn1)C(=O)N1CCC[C@H]1C(=O)N[C@@H](Cc1ccccc1)C(=O)O` was run?
**A.** The pA2 was less than 6.

— ChEMBL document CHEMBL1123284, “Structure-activity relationships for the competitive angiotensin antagonist [sarcosine,O-methyltyrosine4]angiotensin II (sarmesin)” (J Med Chem, 1986)
